Experiments:
UMUC3 = experiment: Photosensitizing activity in human UMUC3 cells assessed as reduction in cell viability pretreated with compound for 24 hrs followed by light irradiation at 1 J/cm2 and measured after 48 hrs by MTT assay; format: functional, cell-based; conditions: UMUC3, light or radiation study
Method in brief: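 Cells plated 0.01x10⁶ to 0.05x10⁶ cells/ml and allowed to adhere 24 h before photosensitizer was added, top dose 1600 nM with 2-fold serial dilutions. Plates received no light (0 J/cm²) or 1 J/cm² at 565 mW, 15 cm spot. After 48 h, MTT added for 3 h, formazan solubilized in DMSO and read at 570 nm; IC₅₀ fitted from dose-response.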

FaDu = experiment: Photosensitizing activity in human FaDu cells assessed as reduction in cell viability pretreated with compound for 24 hrs followed by light irradiation at 1 J/cm2 and measured after 48 hrs by MTT assay; format: functional, cell-based; conditions: light or radiation study
Method in brief: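 Cells seeded at 0.01–0.05 x 10⁶ cells/ml; PS added 24 h after plating, top dose 1600 nM with 2-fold serial dilutions. Plates given 0 or 1 J/cm² light. MTT added 48 h later, formazan dissolved in DMSO, absorbance at 570 nm; IC50 from curve fitting.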

[1] = Drug uptake in human CFSE-stained HN-121 cells assessed as increase in drug retention at 1.6 uM in medium with 10% FBS followed by 48 hrs chase period by inverted fluorescence microscopic analysis; format: ADME, cell-based; conditions: hn-121, 48 h
[2] = Drug uptake in human FaDu clone 49 cells assessed as increase in drug retention at 1.6 uM in RPMI medium with 10% FBS followed by 48 hrs chase period by inverted fluorescence microscopic analysis
[3] = Drug uptake in tumor of SCID mouse xenografted with human UMUC3 cells at 0.47 micromol/kg, iv pretreated with compound followed by light irradiation at a dose of 135 J/cm2 and 75 mW/cm2 measured after 2 to 24 hrs by IVIS analysis; format: ADME, organism-based, Neoplasm; conditions: in vivo, time 2-24 hrs, dose 0.47 µmol/kg
Method in brief: (§1)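 Female SCID mice with UMUC3 flank/shoulder tumors, 3 per group. PS in 1% Tween80/5% dextrose given iv at 0.47, 0.25 or 0.125 μmol/kg. Whole-body fluorescence imaging by IVIS at several times after injection; average radiant efficiency measured in tumor, liver and skin.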

[4] = Drug uptake in liver of SCID mouse xenografted with human UMUC3 cells at 0.47 micromol/kg, iv pretreated with compound followed by light irradiation at a dose of 135 J/cm2 and 75 mW/cm2 measured after 2 to 24 hrs by IVIS analysis; format: ADME, organism-based; conditions: in vivo, time 2-24 hrs, dose 0.47 µmol/kg; method in brief: as §1
[5] = Drug uptake in skin of SCID mouse xenografted with human UMUC3 cells at 0.47 micromol/kg, iv pretreated with compound followed by light irradiation at a dose of 135 J/cm2 and 75 mW/cm2 measured after 2 to 24 hrs by IVIS analysis; format: ADME, organism-based, Skin of body; conditions: in vivo, time 2-24 hrs, dose 0.47 µmol/kg; method in brief: as §1
[6] = Drug uptake in human HNT1 cells at 3.2 uM incubated for 30 mins in serum free medium followed by […] in compound-free medium by inverted fluorescence microscopic analysis; format: ADME, cell-based; conditions: hnt1, 0.5 h
Method in brief: (§2)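 Confluent HNT1 cultures (passage 116) given 3.2 μM PS for 30 min in serum-free medium, then 5 h in serum-containing medium with PS, then 15 h chase in serum medium without PS. Fluorescence recorded at 100X with varied camera exposures and quantified digitally; pixel signal normalized to time and cell number.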

[7] = Drug uptake in human HNT1 cells at 3.2 uM incubated for 30 mins in DMEM media with 10% FBS followed by […] in compound-free medium by inverted fluorescence microscopic analysis; format: ADME, cell-based; conditions: hnt1, 0.5 h, in the assay text read “in serum-free medium” for “in DMEM media with 10% FBS”; method in brief: as §2
[8] = Drug uptake in human HN-143 cells assessed as increase in drug retention retention at 3 uM in medium with 10% FBS incubated for 5 hrs followed by 40 hrs chase period by inverted fluorescence microscopic analysis; format: ADME, cell-based; conditions: hn-143, 5 h
Method in brief: (§3)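 Five-day co-cultures of HN-143 tumor epithelial cells and HN-166 tumor fibroblasts, both primary head & neck tumor cultures grown on collagen-1 under selective media. PS in 10% FBS medium for 5 h, then 40 h chase without PS. Phase-contrast and fluorescence images taken at 100X with 500 ms exposure; signal normalized to recording time and cell number.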

[9] = Drug uptake in human HN-166 cells assessed as increase in drug retention retention at 3 uM in medium with 10% FBS incubated for 5 hrs followed by 40 hrs chase period by inverted fluorescence microscopic analysis; format: ADME, cell-based; conditions: hn-166, 5 h; method in brief: as §3

| Structure (SMILES) | Drug uptake [1] | Drug uptake [2] | IC50 (UMUC3) [nM] | IC50 (FaDu) [nM] | further results |
| --- | --- | --- | --- | --- | --- |
| CCCCCCOC(C)c1c(C)c2cc3nc(c4c5[nH]c(cc6nc(cc1[nH]2)C(C)=C6CC)c(C)c5C(=O)C4)[C@@H](CCC(=O)NCc1cccc(I)c1)[C@@H]3C (some centres undefined) | – | – | 187 | 520 | – |
| CCC1=C(C)c2cc3[nH]c(c(C)c3CC)c(-c3ccc(C(=O)NCc4ccc(I)cc4)cc3)c3nc(c4c5[nH]c(cc1n2)c(C)c5C(=O)C4)[C@@H](CCC(=O)OC)[C@@H]3C | Not Active | Not Active | 196 | 1250 | – |
| C=Cc1c(C)/c2[nH]/c1=C\C1=NC(=C\C3=C(C)C4C(=O)N(Cc5cccc(C#Cc6cccc(Nc7ncnc8cc(OCCOC)c(OCCOC)cc78)c6)c5)C(=O)/C(=C5N=C(\C=2)[C@@H](C)[C@@H]/5CCC(=O)OC)C4N3)/C(CC)=C1C (some centres undefined) | Not Active | Not Active | – | – | – |
| CCC1=C(C)c2cc3[nH]c(c(C)c3CC)c(-c3ccc(C(=O)NCc4ccc(C#Cc5cccc(Nc6ncnc7cc(OCCOC)c(OCCOC)cc67)c5)cc4)cc3)c3nc(c4c5[nH]c(cc1n2)c(C)c5C(=O)C4)[C@@H](CCC(=O)OC)[C@@H]3C | Not Active | Not Active | – | > 10000 | – |
| CCC1=C(C)c2cc3[nH]c(cc4nc(c5c6[nH]c(cc1n2)c(C)c6C(=O)C5)[C@@H](CCC(=O)O)[C@@H]4C)c(C)c3C(C)OCc1cccc(C#Cc2cccc(Nc3ncnc4cc(OCCOC)c(OCCOC)cc34)c2)c1 (some centres undefined) | – | – | 54.8 | 31.8 | Drug uptake [6]: Active; Drug uptake [7]: Active; Drug uptake [3]: Not Active |
| C=Cc1c(C)c2cc3nc(c(CC(=O)OC)c4[nH]c(cc5nc(cc1[nH]2)C(C)=C5CC)c(C)c4C(=O)NCc1cccc(I)c1)[C@@H](CCC(=O)OC)[C@@H]3C | – | – | 28.2 | 13.8 | – |
| CCC1c2cc3[nH]c4c(c5nc(cc6[nH]c(cc(n2)C1C)c(C(C)OCc1cccc(C#Cc2cccc(Nc7ncnc8cc(OCCOC)c(OCCOC)cc78)c2)c1)c6C)[C@@H](C)[C@@H]5CCC(=O)OC)CC(=O)c4c3C (some centres undefined) | Not Active | Not Active | 16.8 | – | – |
| C=Cc1c(C)c2cc3nc(c(CC(=O)OC)c4[nH]c(cc5nc(cc1[nH]2)C(C)=C5CC)c(C)c4C(=O)NCc1cccc(C#Cc2cccc(Nc4ncnc5cc(OCCOC)c(OCCOC)cc45)c2)c1)[C@@H](CCC(=O)OC)[C@@H]3C | – | – | 39.6 | 33.4 | – |
| CCCCCCOC(C)c1c(C)c2cc3nc(c4c5[nH]c(cc6nc(cc1[nH]2)C(C)=C6CC)c(C)c5C(=O)C4)[C@@H](CCC(=O)NCc1cccc(C#Cc2cccc(Nc4ncnc5cc(OCCOC)c(OCCOC)cc45)c2)c1)[C@@H]3C (some centres undefined) | Active | Active | 43.4 | – | Drug uptake [8]: Active; Drug uptake [9]: Active |
| C=Cc1c(C)c2cc3nc(c(CC(=O)NCc4cccc(C#Cc5cccc(Nc6ncnc7cc(OCCOC)c(OCCOC)cc67)c5)c4)c4[nH]c(cc5nc(cc1[nH]2)C(C)=C5CC)c(C)c4C(=O)OC)[C@@H](CCC(=O)OC)[C@@H]3C | – | – | 45 | 166 | – |
| CCCCCCOC(C)c1c(C)c2cc3nc(c(CC(=O)OC)c4[nH]c(cc5nc(cc1[nH]2)C(C)=C5CC)c(C)c4C(=O)NCCCOCCOCCOCCCNC(=O)Cc1cccc(I)c1)[C@@H](CCC(=O)OC)[C@@H]3C (some centres undefined) | – | – | 6.8 | 15.4 | – |
| C=Cc1c(C)c2cc3nc(c(CC(=O)OC)c4[nH]c(cc5nc(cc1[nH]2)C(C)=C5CC)c(C)c4C(=O)NCCNC(=O)COCC(=O)NCCCOCCOCCOCCCNC(=O)Cc1cccc(I)c1)[C@@H](CCC(=O)OC)[C@@H]3C | Not Active | Not Active | 26.4 | 19.2 | – |
| CCCCCCOC(C)c1c(C)c2cc3nc(c(CC(=O)OC)c4[nH]c(cc5nc(cc1[nH]2)C(C)=C5CC)c(C)c4C(=O)NCc1cccc(I)c1)[C@@H](CCC(=O)OC)[C@@H]3C (some centres undefined) | Not Active | Not Active | – | – | – |

More lines, main results first:

| Drug uptake [1] | Drug uptake [2] | Structure (SMILES) | IC50 (UMUC3) [nM] | IC50 (FaDu) [nM] | further results |
| --- | --- | --- | --- | --- | --- |
| Not Active | Not Active | CCCCCCOC(C)c1c(C)c2cc3nc(c4c5[nH]c(cc6nc(cc1[nH]2)C(C)=C6CC)c(C)c5C(=O)C4)[C@@H](CCC(=O)NC(CCC(=O)NCc1cccc(C#Cc2cccc(Nc4ncnc5cc(OCCOC)c(OCCOC)cc45)c2)c1)(CCC(=O)NCc1cccc(C#Cc2cccc(Nc4ncnc5cc(OCCOC)c(OCCOC)cc45)c2)c1)CCC(=O)NCc1cccc(C#Cc2cccc(Nc4ncnc5cc(OCCOC)c(OCCOC)cc45)c2)c1)[C@@H]3C (some centres undefined) | – | – | – |
| Not Active | Not Active | CCC1c2cc3[nH]c4c(c5nc(cc6[nH]c(cc(n2)C1C)c(C(C)OCc1cccc(C#Cc2cccc(Nc7ncnc8cc(OCCOC)c(OCCOC)cc78)c2)c1)c6C)[C@@H](C)[C@@H]5CCC(=O)O)CC(=O)c4c3C (some centres undefined) | 8.9 | – | – |
| Not Active | Not Active | CCC1=C(C)c2cc3[nH]c(cc4nc(c5c6[nH]c(cc1n2)c(C)c6C(=O)C5)[C@@H](CCC(=O)OC)[C@@H]4C)c(C)c3COCc1cccc(C#Cc2cccc(Nc3ncnc4cc(OCCOC)c(OCCOC)cc34)c2)c1 | 76.3 | 23.3 | Drug uptake [3]: Not Active; Drug uptake [4]: Active; Drug uptake [5]: Active |
| Not Active | Not Active | CCCCCCOC(C)c1c(C)c2cc3nc(c(CC(=O)OC)c4[nH]c(cc5nc(cc1[nH]2)C(C)=C5CC)c(C)c4C(=O)NCc1cccc(C#Cc2cccc(Nc4ncnc5cc(OCCOC)c(OCCOC)cc45)c2)c1)[C@@H](CCC(=O)OC)[C@@H]3C (some centres undefined) | 3.5 | – | Drug uptake [8]: Active; Drug uptake [9]: Active |
| Active | Active | CCCCCCOC(C)c1c(C)c2cc3nc(c(CC(=O)OC)c4[nH]c(cc5nc(cc1[nH]2)C(C)=C5CC)c(C)c4C(=O)NCCCOCCOCCOCCCNC(=O)Cc1cccc(C#Cc2cccc(Nc4ncnc5cc(OCCOC)c(OCCOC)cc45)c2)c1)[C@@H](CCC(=O)OC)[C@@H]3C (some centres undefined) | 7.5 | 21.4 | Drug uptake [8]: Active; Drug uptake [9]: Active |
| Not Active | Not Active | C=Cc1c(C)c2cc3nc(c(CC(=O)OC)c4[nH]c(cc5nc(cc1[nH]2)C(C)=C5CC)c(C)c4C(=O)NCCNC(=O)COCC(=O)NCCCOCCOCCOCCCNC(=O)Cc1cccc(C#Cc2cccc(Nc4ncnc5cc(OCCOC)c(OCCOC)cc45)c2)c1)[C@@H](CCC(=O)OC)[C@@H]3C | 59.2 | 88.6 | – |
| Active | Active | CCC1=C(C)c2cc3[nH]c(cc4nc(c5c6[nH]c(cc1n2)c(C)c6C(=O)C5)[C@@H](CCC(=O)O)[C@@H]4C)c(C)c3C(C)OCc1ccc(C#Cc2cccc(Nc3ncnc4cc(OCCOC)c(OCCOC)cc34)c2)cc1 (some centres undefined) | 34.4 | 59.6 | – |

Source: ChEMBL document CHEMBL4732136, “Synthesis, Tumor Specificity, and Photosensitizing Efficacy of Erlotinib-Conjugated Chlorins and Bacteriochlorins: Identification of a Highly Effective Candidate for Photodynamic Therapy of Cancer” (J Med Chem, 2021)
